# Measured values taken from ChEMBL document CHEMBL1123228, “Enantiomers of 3-(3,4-dihydroxyphenyl)- and 3-(3-hydroxyphenyl)-N-n-propylpiperidine: central pre- and postsynaptic dopaminergic effects and pharmacokinetics” (J Med Chem, 1986).
# pKi: −log10 of the molar value.
# Assays:
# Rattus norvegicus [1] = species on record: Rattus norvegicus; assay: Dopa accumulation was evaluated in limbic system of male Sprague-Dawley rat.; assay type: functional
# Procedure, shortened: (§1)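 Male Sprague-Dawley rats, 200–300 g; drug in saline given sc after NSD 1015 decarboxylase inhibition; Dopa measured by HPLC with electrochemical detection. Dose-response curves from four to six dose levels per substance and brain area; ED50 estimated as the dose giving half-maximal decrease of Dopa level.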
# Rattus norvegicus [2] = assay: Level of compound in rat striatum by pretreatment of tropolone (50 mg/kg, ip, 30min) at dose 40 umol/kg; assay type: functional, organism-based
# Procedure, shortened: (§2)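 Female Wistar rats (170–200 g), compound sc in saline (1 mL/kg), killed 60 min later, with or without tropolone (50 mg/kg ip) before dosing. Striatum, cerebellum and cortex were extracted in perchloric acid, cleaned on Sephadex G10 and analysed by HPLC-ECD (pH 4.0, 15% methanol, 600 mV). Recovery-corrected, n = 3.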
# Rattus norvegicus [3] = assay: Level of compound in rat cortex by pretreatment of tropolone (50 mg/kg, ip, 30min) at dose 40 umol/kg; assay type: functional, organism-based; procedure, shortened: as §2
# Rattus norvegicus [4] = assay: Level of compound in rat cortex in the absence of tropolone at dose 8 umol/kg; assay type: functional, organism-based; procedure, shortened: as §2
# Rattus norvegicus [5] = assay: Level of compound in rat cerebellum by pretreatment of tropolone (50 mg/kg, ip, 30min) at dose 8 umol/kg; assay type: functional, organism-based; procedure, shortened: as §2
# Rattus norvegicus [6] = assay: Level of compound in rat striatum at dose 8 umol/kg; assay type: functional, organism-based; procedure, shortened: as §2
# Rattus norvegicus [7] = assay: Level of compound in rat striatum by pretreatment of tropolone (50 mg/kg, ip, 30min) at dose 8 umol/kg; assay type: functional, organism-based; procedure, shortened: as §2
# Rattus norvegicus [8] = assay: Presynaptic activity at the level of DA metabolism was determined at dose 45 umol/kg on striatal level of HVA; assay type: functional
# Procedure, shortened: (§3)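 Female Wistar rats given 45 μmol/kg sc; striatal DOPAC and HVA measured by HPLC with electrochemical detection, compared with saline controls by Student's t test.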
# Rattus norvegicus [9] = assay: Level of compound in rat cortex at dose 8 umol/kg; assay type: functional, organism-based; procedure, shortened: as §2
# Rattus norvegicus [10] = assay: Level of compound in rat cerebellum at dose 40 umol/kg; assay type: functional, organism-based; procedure, shortened: as §2
# Rattus norvegicus [11] = assay: Level of compound in rat striatum in the absence of tropolone at dose 40 umol/kg; assay type: functional, organism-based; procedure, shortened: as §2
# Rattus norvegicus [12] = species on record: Rattus norvegicus; assay: Maximal cAMP production in rat striatal homogenates.; assay type: functional
# Procedure, shortened: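 cAMP formation in rat striatal homogenates was read with an automated adenylate cyclase assay.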
# [13] = Michaelis-Menten constant was measured against adenylate cyclase stimulation of cAMP formation in striatal homogenates; assay type: ADME, tissue-based; conditions: tissue homogenate
# Rattus norvegicus [14] = assay: Motor activity effect in reserpinized rat with tropolone pretreatment at 5 umol/kg, sc expressed as accumulation counts 0-30 min after treatment; assay type: functional
# Procedure, shortened: (§4)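 Male Sprague-Dawley rats given reserpine 5 mg/kg ip 18 h before; some also given tropolone 50 mg/kg 30 min before. Compound given sc in the neck, or ip where stated. Locomotion recorded by photocell motility meters, one rat per cage, as accumulated counts over 0–30 min, mean ± SEM.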
# Rattus norvegicus [15] = assay: Level of compound in rat cortex by pretreatment of tropolone (50 mg/kg, ip, 30min) at dose 8 umol/kg; assay type: functional, organism-based; procedure, shortened: as §2
# Rattus norvegicus [16] = assay: Level of compound in rat cerebellum in the absence of tropolone at dose 40 umol/kg; assay type: functional, organism-based; procedure, shortened: as §2
# Rattus norvegicus [17] = assay: Level of compound in rat cerebellum by pretreatment of tropolone (50 mg/kg, ip, 30min) at dose 40 umol/kg; assay type: functional, organism-based; procedure, shortened: as §2
# [18] = Ratio of Vmax/Km was measured; assay type: ADME
# Procedure, shortened: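 Crude COMT from rat liver (KCl homogenate, 105000g supernatant). Incubated at 37 °C in 50 mM phosphate buffer pH 7.4 with 10 mM MgCl2, S-adenosyl-L-methionine ([…] as printed), and substrate at 0.1–0.00125 mM (final concentrations), 15 min. Stopped with perchloric acid; the O-methylated product was measured by HPLC-electrochemical detection. Km and Vmax from Lineweaver-Burk plots of four experiments, each concentration run in triplicate.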
# Rattus norvegicus [19] = assay: Level of compound in rat cortex in the absence of tropolone at dose 40 umol/kg; assay type: functional, organism-based; procedure, shortened: as §2
# Rattus norvegicus [20] = assay: Presynaptic activity at the level of DA metabolism was determined at dose 45 umol/kg on striatal level of DOPAC; assay type: functional; procedure, shortened: as §3
# Rattus norvegicus [21] = assay: Motor activity effect in reserpinized rat at 50 umol/kg, sc expressed as accumulation counts 0-30 min after treatment; assay type: functional; procedure, shortened: as §4
# Rattus norvegicus [22] = species on record: Rattus norvegicus; assay: Dopa accumulation was evaluated in corpus striatum of male Sprague-Dawley rat.; assay type: functional; procedure, shortened: as §1
# D(1A) dopamine receptor = D(1A) dopamine receptor (Rattus norvegicus, UniProt P18901); assay: In vitro affinity against Dopamine receptor D1 using [3H]SCH-23390 radioligand in rat striatal homogenate.
# D(2) dopamine receptor = D(2) dopamine receptor (Rattus norvegicus, UniProt P61169); assay: In vitro affinity against Dopamine receptor D2 using [3H]DP-5,6-ADTN radioligand in rat striatal homogenate.
# [23] = system: catechol-O-methyl transferase; assay: Michaelis-Menten constant was measured for O-methylation (probably meta) by catechol-O-methyl transferase; assay type: ADME
# Procedure, shortened: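 Crude rat liver COMT (105000g supernatant) at 37°C for 15 min with 0.1–0.00125 mM substrate, S-adenosyl-L-methionine, 10 mM MgCl2 and 50 mM phosphate pH 7.4 (final). Reaction stopped with perchloric acid; O-methyl product measured by HPLC-ECD. Km from Lineweaver-Burk plots, four experiments, each concentration in triplicate.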
# Rattus norvegicus [24] = assay: Level of compound in rat cortex at dose 40 umol/kg; assay type: functional, organism-based; procedure, shortened: as §2
# Rattus norvegicus [25] = assay: Level of compound in rat striatum at dose 40 umol/kg; assay type: functional, organism-based; procedure, shortened: as §2
# Rattus norvegicus [26] = assay: Level of compound in rat cerebellum at dose 8 umol/kg; assay type: functional, organism-based; procedure, shortened: as §2
# Rattus norvegicus [27] = assay: Level of compound in rat cerebellum in the absence of tropolone at dose 8 umol/kg; assay type: functional, organism-based; procedure, shortened: as §2
# D(2) dopamine receptor, sequence (P61169 whole entry): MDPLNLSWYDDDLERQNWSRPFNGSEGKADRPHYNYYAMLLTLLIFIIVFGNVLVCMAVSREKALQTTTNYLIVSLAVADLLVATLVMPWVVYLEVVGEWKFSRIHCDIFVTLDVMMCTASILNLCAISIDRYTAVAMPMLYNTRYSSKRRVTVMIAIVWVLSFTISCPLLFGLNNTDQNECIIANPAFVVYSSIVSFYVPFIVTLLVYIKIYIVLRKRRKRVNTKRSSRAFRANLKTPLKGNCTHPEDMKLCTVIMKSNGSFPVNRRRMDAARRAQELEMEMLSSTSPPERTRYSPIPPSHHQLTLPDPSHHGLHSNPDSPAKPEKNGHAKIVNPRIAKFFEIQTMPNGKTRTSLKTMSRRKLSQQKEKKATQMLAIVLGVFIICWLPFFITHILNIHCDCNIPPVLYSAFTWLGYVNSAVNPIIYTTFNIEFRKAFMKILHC
# D(1A) dopamine receptor, sequence (P18901 whole entry): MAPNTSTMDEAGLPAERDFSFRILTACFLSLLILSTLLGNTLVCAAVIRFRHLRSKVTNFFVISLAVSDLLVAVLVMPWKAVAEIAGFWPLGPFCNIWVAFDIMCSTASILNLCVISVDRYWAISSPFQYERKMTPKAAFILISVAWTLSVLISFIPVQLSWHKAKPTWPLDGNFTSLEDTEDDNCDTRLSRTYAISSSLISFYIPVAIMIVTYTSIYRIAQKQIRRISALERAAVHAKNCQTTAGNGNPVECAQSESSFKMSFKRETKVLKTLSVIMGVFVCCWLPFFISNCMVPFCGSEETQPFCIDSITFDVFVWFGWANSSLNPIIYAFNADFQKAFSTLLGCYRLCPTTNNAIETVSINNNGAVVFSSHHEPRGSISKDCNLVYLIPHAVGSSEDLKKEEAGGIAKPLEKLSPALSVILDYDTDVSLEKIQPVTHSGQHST
smiles,measurement,setting,value
CCCN1CCC[C@@H](c2ccc(O)c(O)c2)C1,ED50,Rattus norvegicus [1],8.5 µmol/kg
same,Level,Rattus norvegicus [2],9720 pmol/g
same,Level,Rattus norvegicus [3],13200 pmol/g
same,Level,Rattus norvegicus [4],16 pmol/g
same,Level,Rattus norvegicus [5],2290 pmol/g
same,Level,Rattus norvegicus [6],2330 pmol/g
same,Level,Rattus norvegicus [7],2540 pmol/g
same,Control,Rattus norvegicus [8],65%
same,Level,Rattus norvegicus [9],3410 pmol/g
same,Level,Rattus norvegicus [10],9160 pmol/g
same,Level,Rattus norvegicus [11],61 pmol/g
same,Production (pM (mg of protein)-1),Rattus norvegicus [12],138
same,Km,[13],21 µM
same,Motor activity,Rattus norvegicus [14],69
same,Level,Rattus norvegicus [15],3250 pmol/g
same,Level,Rattus norvegicus [16],63 pmol/g
same,Level,Rattus norvegicus [17],9330 pmol/g
same,Ratio,[18],485
same,Level,Rattus norvegicus [19],167 pmol/g
same,Control,Rattus norvegicus [20],83%
same,Motor activity,Rattus norvegicus [21],78
same,ED50,Rattus norvegicus [22],8.2 µmol/kg
same,pKi,D(1A) dopamine receptor,4.87
same,pKi,D(2) dopamine receptor,7.92
same,Km,[23],77 µM
same,Level,Rattus norvegicus [24],17000 pmol/g
same,Level,Rattus norvegicus [25],10300 pmol/g
same,Level,Rattus norvegicus [26],2020 pmol/g
same,Level,Rattus norvegicus [27],10 pmol/g
NCCc1ccc(O)c(O)c1 [DOPAMINE],Km,[13],7.8 µM
